{
  "source": "ChEMBL document CHEMBL4699571",
  "about": "“Synthesis of Natural and Unnatural Quinolones Inhibiting the Growth and Motility of Bacteria” (2020)",
  "key": {"Staphylococcus aureus": {"system": "Staphylococcus aureus", "assay": "Antimicrobial activity against Staphylococcus aureus ATCC 12600 assessed as zone of inhibition at 2 mg/ml after 24 hrs by agar well diffusion method", "format": "functional", "conditions": "for zone of inhibition at 2000 µg/mL: read-out: DIZ", "outline": "(§1)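 Preliminary agar well-diffusion screen run against a panel of eight Gram-positive and Gram-negative test microbes.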"}, "Pseudomonas aeruginosa [1]": {"system": "Pseudomonas aeruginosa", "assay": "Antimicrobial activity against Pseudomonas aeruginosa ATCC 15692 assessed as zone of inhibition at 2 mg/ml after 24 hrs by agar well diffusion method", "format": "functional", "conditions": "for zone of inhibition at 2000 µg/mL: read-out: DIZ", "outline": "as §1"}, "[2]": {"system": "Staphylococcus epidermidis", "assay": "Antimicrobial activity against Staphylococcus epidermidis ATCC 14990 assessed as zone of inhibition at 2 mg/ml after 24 hrs by agar well diffusion method", "format": "functional", "conditions": "for zone of inhibition at 2000 µg/mL: read-out: DIZ", "outline": "as §1"}, "Bacillus spizizenii [3]": {"system": "Bacillus spizizenii", "assay": "Antimicrobial activity against Bacillus subtilis subsp. spizizenii ATCC 6633 assessed as zone of inhibition at 2 mg/ml after 24 hrs by agar well diffusion method", "format": "functional", "conditions": "for zone of inhibition at 2000 µg/mL: read-out: DIZ", "outline": "as §1"}, "Bacillus spizizenii [4]": {"system": "Bacillus spizizenii", "assay": "Inhibition of swarming motility of Bacillus subtilis subsp. spizizenii ATCC 6633 at 10 uM after 24 hrs", "format": "functional, organism-based"}, "Pseudomonas aeruginosa [5]": {"system": "Pseudomonas aeruginosa", "assay": "Antimicrobial activity against Pseudomonas aeruginosa ATCC 15692 assessed as reduction in microbial growth at 1.1 to 33.4 ug/ml after 24 hrs by broth microdilution method", "format": "functional, organism-based", "conditions": "dose microg/ml 1.1-33.4, time 24.0 hrs", "outline": "(§2)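 P. aeruginosa growth-inhibition assay in broth. Each compound was tested at final concentrations of 1.1, 2.1, 4.2, 8.4, 16.7 and 33.4 μg/mL. The read-out is the extent of growth inhibition at each concentration.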"}, "Pseudomonas aeruginosa [6]": {"system": "Pseudomonas aeruginosa", "assay": "Antimicrobial activity against Pseudomonas aeruginosa ATCC 15692 assessed as reduction in microbial growth at MIC concentration after 10 hrs by time kill assay", "format": "functional, organism-based", "outline": "(§3)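 Time-kill study against P. aeruginosa with compound at 1/4 MIC, MIC and 4 × MIC. Viable counts were followed as log CFU over a 24 h period, with sampling from 2 h onward. Ciprofloxacin served as the positive control.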"}, "Pseudomonas aeruginosa [7]": {"system": "Pseudomonas aeruginosa", "assay": "Antimicrobial activity against Pseudomonas aeruginosa ATCC 15692 assessed as reduction in microbial growth at 0.25 times of MIC concentration after 2 to 24 hrs by time kill assay", "format": "functional, organism-based", "conditions": "time 2.0 hrs", "outline": "as §3"}, "Pseudomonas aeruginosa [8]": {"system": "Pseudomonas aeruginosa", "assay": "Antimicrobial activity against Pseudomonas aeruginosa ATCC 15692 assessed as reduction in microbial growth at 4 times of MIC concentration after 24 hrs by time kill assay", "format": "functional, organism-based", "outline": "as §3"}, "Pseudomonas aeruginosa [9]": {"system": "Pseudomonas aeruginosa", "assay": "Antimicrobial activity against Pseudomonas aeruginosa ATCC 15692 assessed as reduction in microbial growth after 24 hrs by broth microdilution method", "format": "functional", "outline": "as §2"}, "Pseudomonas aeruginosa [10]": {"system": "Pseudomonas aeruginosa", "assay": "Antimicrobial activity against Pseudomonas aeruginosa ATCC 15692 assessed as reduction in microbial growth at 2.1 to 33.4 ug/ml after 24 hrs by broth microdilution method relative to control", "format": "functional", "conditions": "dose microg/ml 2.1-33.4", "outline": "as §2"}},
  "note": "The source made the active and inactive calls. The calls are words filed in the database; no cut-off is given here.",
  "data": [
    {"smiles": "CSc1ccc(Cc2cc(=O)c3ccccc3n2C)cc1", "values": [
      {"measurement": "diameter of the inhibition zone (DIZ)", "setting": "Staphylococcus aureus", "value": "inactive"},
      {"measurement": "zone of inhibition at 2000 µg/mL", "setting": "Pseudomonas aeruginosa [1]", "value": 36, "unit": "mm"},
      {"measurement": "diameter of the inhibition zone (DIZ)", "setting": "[2]", "value": "inactive"},
      {"measurement": "diameter of the inhibition zone (DIZ)", "setting": "Bacillus spizizenii [3]", "value": "inactive"},
      {"measurement": "swarming motility inhibition (active/not active)", "setting": "Bacillus spizizenii [4]", "value": "Active"},
      {"measurement": "Activity", "setting": "Pseudomonas aeruginosa [5]", "value": "inactive"}
    ]},
    {"smiles": "CC1(C)S[C@@H]2[C@H](NC(=O)[C@H](N)c3ccccc3)C(=O)N2[C@H]1C(=O)O", "note": "[AMPICILLIN]", "values": [
      {"measurement": "zone of inhibition at 2000 µg/mL", "setting": "Staphylococcus aureus", "value": 39, "unit": "mm"},
      {"measurement": "zone of inhibition at 2000 µg/mL", "setting": "[2]", "value": 29, "unit": "mm"}
    ]},
    {"smiles": "Cc1c(CN(C)C)c(=O)[nH]c2ccccc12", "values": [
      {"measurement": "swarming motility inhibition (active/not active)", "setting": "Bacillus spizizenii [4]", "value": "Active"}
    ]},
    {"smiles": "CCOC(OCC)c1c(C)c2ccccc2[nH]c1=O", "values": [
      {"measurement": "swarming motility inhibition (active/not active)", "setting": "Bacillus spizizenii [4]", "value": "inactive"}
    ]},
    {"smiles": "CCCC/C=C/Cc1cc(=O)c2ccccc2n1C", "values": [
      {"measurement": "swarming motility inhibition (active/not active)", "setting": "Bacillus spizizenii [4]", "value": "Active"}
    ]},
    {"smiles": "CN[C@H](CC(C)C)C(=O)N[C@H]1C(=O)N[C@@H](CC(N)=O)C(=O)N[C@H]2C(=O)N[C@H]3C(=O)N[C@H](C(=O)N[C@H](C(=O)O)c4cc(O)cc(O)c4-c4cc3ccc4O)[C@H](O)c3ccc(c(Cl)c3)Oc3cc2cc(c3O[C@@H]2O[C@H](CO)[C@@H](O)[C@H](O)[C@H]2O[C@H]2C[C@](C)(N)[C@H](O)[C@H](C)O2)Oc2ccc(cc2Cl)[C@H]1O", "note": "[VANCOMYCIN]", "values": [
      {"measurement": "zone of inhibition at 2000 µg/mL", "setting": "Bacillus spizizenii [3]", "value": 19, "unit": "mm"}
    ]},
    {"smiles": "CCSC(SCC)c1c(C)c2ccccc2[nH]c1=O", "values": [
      {"measurement": "swarming motility inhibition (active/not active)", "setting": "Bacillus spizizenii [4]", "value": "inactive"},
      {"measurement": "Activity", "setting": "Pseudomonas aeruginosa [5]", "value": "inactive"}
    ]},
    {"smiles": "CCSCc1c(C)c2ccccc2[nH]c1=O", "values": [
      {"measurement": "swarming motility inhibition (active/not active)", "setting": "Bacillus spizizenii [4]", "value": "Active"}
    ]},
    {"smiles": "CCS/C=C/c1cc(=O)c2ccccc2[nH]1", "values": [
      {"measurement": "zone of inhibition at 2000 µg/mL", "setting": "Staphylococcus aureus", "value": 13, "unit": "mm"},
      {"measurement": "diameter of the inhibition zone (DIZ)", "setting": "Pseudomonas aeruginosa [1]", "value": "inactive"},
      {"measurement": "diameter of the inhibition zone (DIZ)", "setting": "[2]", "value": "inactive"},
      {"measurement": "diameter of the inhibition zone (DIZ)", "setting": "Bacillus spizizenii [3]", "value": "inactive"},
      {"measurement": "swarming motility inhibition (active/not active)", "setting": "Bacillus spizizenii [4]", "value": "inactive"},
      {"measurement": "Activity", "setting": "Pseudomonas aeruginosa [5]", "value": "inactive"}
    ]},
    {"smiles": "CSC(SC)c1c(C)c2ccccc2[nH]c1=O", "values": [
      {"measurement": "swarming motility inhibition (active/not active)", "setting": "Bacillus spizizenii [4]", "value": "inactive"},
      {"measurement": "Activity", "setting": "Pseudomonas aeruginosa [5]", "value": "inactive"}
    ]},
    {"smiles": "O=c1cc(Cc2ccccc2)[nH]c2ccccc12", "values": [
      {"measurement": "swarming motility inhibition (active/not active)", "setting": "Bacillus spizizenii [4]", "value": "Active"},
      {"measurement": "Activity", "setting": "Pseudomonas aeruginosa [5]", "value": "inactive"}
    ]},
    {"smiles": "CSCc1c(C)c2ccccc2[nH]c1=O", "values": [
      {"measurement": "swarming motility inhibition (active/not active)", "setting": "Bacillus spizizenii [4]", "value": "Active"}
    ]},
    {"smiles": "COCc1c(C)c2ccccc2[nH]c1=O", "values": [
      {"measurement": "swarming motility inhibition (active/not active)", "setting": "Bacillus spizizenii [4]", "value": "Active"}
    ]},
    {"smiles": "CO/C=C/c1cc(=O)c2ccccc2[nH]1", "values": [
      {"measurement": "swarming motility inhibition (active/not active)", "setting": "Bacillus spizizenii [4]", "value": "inactive"}
    ]},
    {"smiles": "O=C(O)c1cn(C2CC2)c2cc(N3CCNCC3)c(F)cc2c1=O", "note": "[CIPROFLOXACIN]", "values": [
      {"measurement": "zone of inhibition at 2000 µg/mL", "setting": "Pseudomonas aeruginosa [1]", "value": 35, "unit": "mm"}
    ]},
    {"smiles": "CSc1ccc(Cc2cc(=O)c3ccccc3[nH]2)cc1", "values": [
      {"measurement": "diameter of the inhibition zone (DIZ)", "setting": "Staphylococcus aureus", "value": "inactive"},
      {"measurement": "zone of inhibition at 2000 µg/mL", "setting": "Pseudomonas aeruginosa [1]", "value": 29, "unit": "mm"},
      {"measurement": "diameter of the inhibition zone (DIZ)", "setting": "[2]", "value": "inactive"},
      {"measurement": "diameter of the inhibition zone (DIZ)", "setting": "Bacillus spizizenii [3]", "value": "inactive"},
      {"measurement": "swarming motility inhibition (active/not active)", "setting": "Bacillus spizizenii [4]", "value": "Active"},
      {"measurement": "Activity", "setting": "Pseudomonas aeruginosa [5]", "value": "inactive"}
    ]},
    {"smiles": "COC(OC)c1c(C)c2ccccc2[nH]c1=O", "values": [
      {"measurement": "swarming motility inhibition (active/not active)", "setting": "Bacillus spizizenii [4]", "value": "inactive"}
    ]},
    {"smiles": "Cn1c(Cc2ccccc2)cc(=O)c2ccccc21", "values": [
      {"measurement": "swarming motility inhibition (active/not active)", "setting": "Bacillus spizizenii [4]", "value": "inactive"},
      {"measurement": "Activity", "setting": "Pseudomonas aeruginosa [5]", "value": "inactive"}
    ]},
    {"smiles": "CCCC/C=C/Cc1cc(=O)c2ccccc2[nH]1", "values": [
      {"measurement": "Activity", "setting": "Pseudomonas aeruginosa [6]", "value": "Active"},
      {"measurement": "zone of inhibition at 2000 µg/mL", "setting": "Staphylococcus aureus", "value": 9, "unit": "mm"},
      {"measurement": "zone of inhibition at 2000 µg/mL", "setting": "Pseudomonas aeruginosa [1]", "value": 35, "unit": "mm"},
      {"measurement": "Activity", "setting": "Pseudomonas aeruginosa [7]", "value": "Active"},
      {"measurement": "Activity", "setting": "Pseudomonas aeruginosa [8]", "value": "Active"},
      {"measurement": "zone of inhibition at 2000 µg/mL", "setting": "[2]", "value": 24, "unit": "mm"},
      {"measurement": "zone of inhibition at 2000 µg/mL", "setting": "Bacillus spizizenii [3]", "value": 9, "unit": "mm"},
      {"measurement": "MIC", "setting": "Pseudomonas aeruginosa [9]", "value": 33, "unit": "µg/mL"},
      {"measurement": "swarming motility inhibition (active/not active)", "setting": "Bacillus spizizenii [4]", "value": "Active"},
      {"measurement": "Activity", "setting": "Pseudomonas aeruginosa [5]", "value": "Active"},
      {"measurement": "inhibition (INH)", "setting": "Pseudomonas aeruginosa [10]", "value": 37, "unit": "%"}
    ]},
    {"smiles": "CS/C=C/c1cc(=O)c2ccccc2[nH]1", "values": [
      {"measurement": "diameter of the inhibition zone (DIZ)", "setting": "Staphylococcus aureus", "value": "inactive"},
      {"measurement": "diameter of the inhibition zone (DIZ)", "setting": "Pseudomonas aeruginosa [1]", "value": "inactive"},
      {"measurement": "diameter of the inhibition zone (DIZ)", "setting": "[2]", "value": "inactive"},
      {"measurement": "zone of inhibition at 2000 µg/mL", "setting": "Bacillus spizizenii [3]", "value": 23, "unit": "mm"},
      {"measurement": "swarming motility inhibition (active/not active)", "setting": "Bacillus spizizenii [4]", "value": "inactive"},
      {"measurement": "Activity", "setting": "Pseudomonas aeruginosa [5]", "value": "inactive"}
    ]},
    {"smiles": "CCO/C=C/c1cc(=O)c2ccccc2[nH]1", "values": [
      {"measurement": "swarming motility inhibition (active/not active)", "setting": "Bacillus spizizenii [4]", "value": "inactive"}
    ]},
    {"smiles": "CS/C=C\\c1cc(=O)c2ccccc2[nH]1", "values": [
      {"measurement": "swarming motility inhibition (active/not active)", "setting": "Bacillus spizizenii [4]", "value": "inactive"}
    ]}
  ]
}
